Assay results reported in ChEMBL document CHEMBL4665894, “Driving Potency with Rotationally Stable Atropisomers: Discovery of Pyridopyrimidinedione-Carbazole Inhibitors of BTK” (ACS Med Chem Lett, 2020).
Several values for one entry are separate records, joined by “and”; a condition that tells them apart may be missing. Equal values may be shown once.

Columns and labels:
[1] = molecular target: T1, Tyrosine-protein kinase BTK (Homo sapiens, UniProt Q06187); assay: Inhibition of recombinant full-length His-tagged human BTK expressed in baculovirus expression system using fluoresceinated peptide as substrate incubated for 60 mins by fluorescence assay
Homo sapiens = species: Homo sapiens; assay: Selectivity ratio of IC50 for JAK2 (unknown origin) to IC50 for recombinant full-length His-tagged human BTK expressed in baculovirus expression system
[2] = molecular target: T1, Tyrosine-protein kinase BTK; assay: Inhibition of BTK in human Ramos B cells assessed as reduction in goat anti human IgM-stimulated calcium flux preincubated for 1 hr followed by goat anti human IgM addition and measured for 180 secs by FLIPR assay; format: cell-based
[3] = molecular target: T1, Tyrosine-protein kinase BTK; assay: Inhibition of BTK in human whole blood assessed as reduction in goat anti human IgM/human IL4-stimulated CD69 cell surface expression on peripheral B cells incubated for 18 hrs by FACS analysis; format: tissue-based
[4] = Stability of the compound in human whole blood assessed drug degradation at 0.5 uM incubated for 10 mins; format: ADME, tissue-based; conditions: read-out: Drug degradation
Method in brief: (§1)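 Test compound spiked into human whole blood at 0.5 µM and incubated; remaining parent tracked over time, with samples at 10 min and at 2 h.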

[5] = Stability of the compound in human whole blood assessed drug degradation at 0.5 uM incubated for 2 hrs; format: ADME, tissue-based; conditions: read-out: Drug degradation; method in brief: as §1
[6] = Glutathione reactivity in human liver microsomes assessed as GSH-adduct formation at 10 uM incubated for 60 mins; format: ADME; conditions: 1 h
[7] = Cmax in mouse at 10 mg/kg, PO; format: ADME, organism-based; set-up: route oral, dose 10 mg/kg; conditions: in vivo
[8] = AUC in mouse at 10 mg/kg, PO; format: ADME, organism-based; set-up: dose 10 mg/kg; conditions: in vivo
B cell = assay: Antiproliferative activity against anti-IgM/IgG-induced human peripheral B cells; format: functional, cell-based
Method in brief: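 B cell receptor stimulation of human peripheral B cells with anti-IgM/IgG (proliferation read-out), of human whole blood with anti-IgM (CD69 surface expression), and of mouse whole blood with anti-IgM/IgG (CD69 surface expression). IC50 reported as the mean of at least three determinations; for line 9 a single determination is also reported.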

T1 sequence (Q06187 whole entry): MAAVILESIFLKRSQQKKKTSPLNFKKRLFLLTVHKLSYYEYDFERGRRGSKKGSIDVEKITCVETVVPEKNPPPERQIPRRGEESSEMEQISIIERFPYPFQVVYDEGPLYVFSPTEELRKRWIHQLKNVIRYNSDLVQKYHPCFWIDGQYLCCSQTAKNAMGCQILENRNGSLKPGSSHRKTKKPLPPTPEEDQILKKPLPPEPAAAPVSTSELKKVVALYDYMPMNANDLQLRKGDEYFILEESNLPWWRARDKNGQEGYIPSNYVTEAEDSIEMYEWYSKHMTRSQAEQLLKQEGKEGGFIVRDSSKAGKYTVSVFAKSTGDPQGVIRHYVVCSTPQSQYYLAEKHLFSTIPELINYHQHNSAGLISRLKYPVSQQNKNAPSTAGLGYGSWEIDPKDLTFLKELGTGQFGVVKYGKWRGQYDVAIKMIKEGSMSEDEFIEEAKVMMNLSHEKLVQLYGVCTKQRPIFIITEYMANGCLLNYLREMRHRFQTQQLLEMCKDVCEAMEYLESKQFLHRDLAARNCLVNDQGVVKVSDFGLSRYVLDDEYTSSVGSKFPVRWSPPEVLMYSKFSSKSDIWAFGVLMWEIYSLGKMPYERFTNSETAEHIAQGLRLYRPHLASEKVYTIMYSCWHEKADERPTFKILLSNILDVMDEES

SMILES | IC50 [1] [µM] | Ratio IC50 (Homo sapiens) | IC50 [2] | IC50 [3] | metabolised at 10 min, 0.5 µM [4] [%] | metabolised at 2 h, 0.5 µM [5] [%] | Stabilty [6] | Cmax [7] [nM] | AUC [8] [µM·h] | IC50 (B cell) [µM]
Cc1c(-c2ccc(C(N)=O)c3[nH]c4cc(C(C)(C)O)ccc4c23)cccc1-n1c(=O)cc2cc(Cl)ccn2c1=O | 0.00049 | 1500 | 0.0031 µM | 3 µM | > 85 | 100 | Unstable |  |  | 
COc1cccn2c(=O)n(-c3cccc(-c4ccc(C(N)=O)c5[nH]c6cc(C(C)(C)O)ccc6c45)c3C)c(=O)cc12 |  | 1900 | 0.019 µM | 0.14 µM |  |  |  | 1300 | 4 | 
Cc1c(-c2ccc(C(N)=O)c3[nH]c4cc(C(C)(C)O)ccc4c23)cccc1-n1cnc2ccccc2c1=O |  |  |  |  |  |  |  |  | 80 | 0.008
COc1ccn2c(=O)n(-c3cccc(-c4ccc(C(N)=O)c5[nH]c6cc(C(C)(C)O)ccc6c45)c3C)c(=O)cc2c1 |  | 1600 | 0.019 µM | 0.14 µM |  |  |  | 1300 | 3.9 | 
Cc1c(-c2ccc(C(N)=O)c3[nH]c4cc(C(C)(C)O)ccc4c23)cccc1-n1c(=O)cc2c(Cl)cccn2c1=O |  | 1400 and 1100 and 2500 | 0.012 µM and 0.018 µM and 0.013 µM | 0.12 µM and 0.078 µM and 0.069 µM |  |  | Stable | 3500 | 23 | 
Cc1c(-c2ccc(C(N)=O)c3[nH]c4cc(C(C)(C)O)ccc4c23)cccc1-n1c(=O)cc2c(F)cccn2c1=O | 0.00086 | 1100 and 500 and 870 | 0.019 µM and 0.018 µM and 0.014 µM | 0.075 µM and 0.091 µM and 0.079 µM |  |  |  | 5200 | 28 | 
